Experimental findings from paper PMC5034155 (Journal of medicinal chemistry, 2016) are described below.

One series concerns the target PB1(5) bromodomain (Homo sapiens, UniProt Q86U86). Briefly: DSF thermal shift, PB1. The following applies: fragment screen against PB1(5); confirmed by ITC. The format is binding. A general note: ITC needs no label: the signal is the heat of the interaction.
Series [1] has as its system C2C12 and C3H10T1/2 cells. Briefly: MTT cell viability assay. The format is cell-based. The following applies: up to 50 μM dose, 72 hours. Background: Tetrazolium assays rely on reduction of a dye to a coloured formazan, in cell work by metabolically active cells.
Series [2] in a line: Chemical stability in cell media. The format is physicochemical. Particulars: after one week in cell media at 37°C.
Series [3] relates to clear cell renal cell carcinoma cell lines (786-O and Rcc4). Briefly: ccRCC cell line proliferation. The format is cell-based. Particulars: 786-O (wild type PB1) and Rcc4 (PB1 downregulation).
A further series deals with SMARCA4 (Homo sapiens, UniProt P51532). Briefly: SMARCA4 FRAP assay. The format is cell-based. Put shortly: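 Run like the SMARCA2 FRAP: U2OS cells treated with the HDAC inhibitor SAHA to induce hyperacetylation, transfected with a GFP-tagged bromodomain construct, and exposed to test compound. Chromatin displacement is read as the fluorescence recovery half-time after photobleaching.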

Series [4] deals with C3H10T1/2 mesenchymal cells. Briefly: Adipocyte differentiation. The format is cell-based. The following applies: 20 μM.
The next series deals with Family VIII bromodomains. Briefly: Isothermal Titration Calorimetry, Family VIII bromodomains. The format is binding.
For the next series, the target named is GFP-SMARCA2 in U2OS (Homo sapiens, UniProt P51531). Briefly: SMARCA2 FRAP assay. The format is cell-based. Particulars: U2OS treated with SAHA.
Another series addresses GFP-PB1 (Homo sapiens, UniProt Q86U86). Briefly: PB1 FRAP assay. The format is cell-based. The following applies: SAHA treated. The gist of the method: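 GFP-tagged PB1 (wild type or N263A / N707F acetyl-lysine-site mutants) expressed by transfection in cells pretreated with SAHA (2.5 μM) to hyperacetylate chromatin. Test compound given at several doses. Read-out is the half-time (t½) of fluorescence recovery after photobleaching, averaged from individual recovery curves of at least 20 cells per group with SEM. p-values are relative to wild type with SAHA.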

The test system of series [5] is non-family VIII bromodomains. Briefly: Tm shift panel of 40 bromodomain proteins. The format is binding.
Series [6] has as its system non-family VIII bromodomains. Briefly: BROMOscan profiling from DiscoveRx. The format is binding.

SMARCA4, sequence (P51532 whole entry): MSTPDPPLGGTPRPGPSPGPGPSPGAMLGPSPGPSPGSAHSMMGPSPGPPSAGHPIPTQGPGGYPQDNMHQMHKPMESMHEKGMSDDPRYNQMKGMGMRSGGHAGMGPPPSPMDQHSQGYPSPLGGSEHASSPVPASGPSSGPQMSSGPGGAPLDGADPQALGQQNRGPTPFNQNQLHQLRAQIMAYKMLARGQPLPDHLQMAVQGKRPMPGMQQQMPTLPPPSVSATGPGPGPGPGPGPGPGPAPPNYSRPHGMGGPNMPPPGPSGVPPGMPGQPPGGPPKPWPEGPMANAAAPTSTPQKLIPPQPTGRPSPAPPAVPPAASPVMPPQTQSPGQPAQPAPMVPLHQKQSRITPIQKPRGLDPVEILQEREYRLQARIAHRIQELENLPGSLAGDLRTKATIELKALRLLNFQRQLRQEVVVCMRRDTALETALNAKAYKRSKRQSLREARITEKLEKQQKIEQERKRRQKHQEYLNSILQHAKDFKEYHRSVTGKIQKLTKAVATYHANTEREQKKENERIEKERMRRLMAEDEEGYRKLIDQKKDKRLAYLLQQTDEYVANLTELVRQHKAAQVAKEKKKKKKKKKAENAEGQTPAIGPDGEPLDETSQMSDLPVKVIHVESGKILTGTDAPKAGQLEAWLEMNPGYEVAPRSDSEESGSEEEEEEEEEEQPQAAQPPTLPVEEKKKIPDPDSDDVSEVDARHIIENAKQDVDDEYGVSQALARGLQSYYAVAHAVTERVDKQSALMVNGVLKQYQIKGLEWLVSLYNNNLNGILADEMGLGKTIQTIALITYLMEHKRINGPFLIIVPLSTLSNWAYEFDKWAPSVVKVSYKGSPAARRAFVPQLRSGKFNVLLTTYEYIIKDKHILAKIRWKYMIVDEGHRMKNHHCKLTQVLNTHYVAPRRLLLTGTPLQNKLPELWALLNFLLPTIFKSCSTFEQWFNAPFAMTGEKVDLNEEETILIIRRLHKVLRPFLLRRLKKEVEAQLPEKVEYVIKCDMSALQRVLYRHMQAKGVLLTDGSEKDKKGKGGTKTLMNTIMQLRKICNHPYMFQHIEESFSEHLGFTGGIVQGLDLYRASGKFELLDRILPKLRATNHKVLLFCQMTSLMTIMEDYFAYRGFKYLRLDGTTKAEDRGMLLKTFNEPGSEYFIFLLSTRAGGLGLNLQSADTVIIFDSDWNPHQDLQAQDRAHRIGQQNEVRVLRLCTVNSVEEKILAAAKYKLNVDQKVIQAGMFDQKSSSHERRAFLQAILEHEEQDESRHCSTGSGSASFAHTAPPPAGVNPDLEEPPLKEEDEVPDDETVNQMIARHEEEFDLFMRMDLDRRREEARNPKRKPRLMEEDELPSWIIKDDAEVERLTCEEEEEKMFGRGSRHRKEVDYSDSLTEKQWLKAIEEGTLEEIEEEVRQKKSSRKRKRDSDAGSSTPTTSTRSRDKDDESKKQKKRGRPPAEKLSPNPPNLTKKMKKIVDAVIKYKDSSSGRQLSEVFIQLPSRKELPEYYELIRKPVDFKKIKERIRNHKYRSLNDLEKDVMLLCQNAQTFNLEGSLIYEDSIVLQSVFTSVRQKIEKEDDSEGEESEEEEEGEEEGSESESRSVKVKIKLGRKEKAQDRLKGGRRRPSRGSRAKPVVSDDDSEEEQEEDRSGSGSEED
GFP-PB1, sequence (Q86U86 whole entry): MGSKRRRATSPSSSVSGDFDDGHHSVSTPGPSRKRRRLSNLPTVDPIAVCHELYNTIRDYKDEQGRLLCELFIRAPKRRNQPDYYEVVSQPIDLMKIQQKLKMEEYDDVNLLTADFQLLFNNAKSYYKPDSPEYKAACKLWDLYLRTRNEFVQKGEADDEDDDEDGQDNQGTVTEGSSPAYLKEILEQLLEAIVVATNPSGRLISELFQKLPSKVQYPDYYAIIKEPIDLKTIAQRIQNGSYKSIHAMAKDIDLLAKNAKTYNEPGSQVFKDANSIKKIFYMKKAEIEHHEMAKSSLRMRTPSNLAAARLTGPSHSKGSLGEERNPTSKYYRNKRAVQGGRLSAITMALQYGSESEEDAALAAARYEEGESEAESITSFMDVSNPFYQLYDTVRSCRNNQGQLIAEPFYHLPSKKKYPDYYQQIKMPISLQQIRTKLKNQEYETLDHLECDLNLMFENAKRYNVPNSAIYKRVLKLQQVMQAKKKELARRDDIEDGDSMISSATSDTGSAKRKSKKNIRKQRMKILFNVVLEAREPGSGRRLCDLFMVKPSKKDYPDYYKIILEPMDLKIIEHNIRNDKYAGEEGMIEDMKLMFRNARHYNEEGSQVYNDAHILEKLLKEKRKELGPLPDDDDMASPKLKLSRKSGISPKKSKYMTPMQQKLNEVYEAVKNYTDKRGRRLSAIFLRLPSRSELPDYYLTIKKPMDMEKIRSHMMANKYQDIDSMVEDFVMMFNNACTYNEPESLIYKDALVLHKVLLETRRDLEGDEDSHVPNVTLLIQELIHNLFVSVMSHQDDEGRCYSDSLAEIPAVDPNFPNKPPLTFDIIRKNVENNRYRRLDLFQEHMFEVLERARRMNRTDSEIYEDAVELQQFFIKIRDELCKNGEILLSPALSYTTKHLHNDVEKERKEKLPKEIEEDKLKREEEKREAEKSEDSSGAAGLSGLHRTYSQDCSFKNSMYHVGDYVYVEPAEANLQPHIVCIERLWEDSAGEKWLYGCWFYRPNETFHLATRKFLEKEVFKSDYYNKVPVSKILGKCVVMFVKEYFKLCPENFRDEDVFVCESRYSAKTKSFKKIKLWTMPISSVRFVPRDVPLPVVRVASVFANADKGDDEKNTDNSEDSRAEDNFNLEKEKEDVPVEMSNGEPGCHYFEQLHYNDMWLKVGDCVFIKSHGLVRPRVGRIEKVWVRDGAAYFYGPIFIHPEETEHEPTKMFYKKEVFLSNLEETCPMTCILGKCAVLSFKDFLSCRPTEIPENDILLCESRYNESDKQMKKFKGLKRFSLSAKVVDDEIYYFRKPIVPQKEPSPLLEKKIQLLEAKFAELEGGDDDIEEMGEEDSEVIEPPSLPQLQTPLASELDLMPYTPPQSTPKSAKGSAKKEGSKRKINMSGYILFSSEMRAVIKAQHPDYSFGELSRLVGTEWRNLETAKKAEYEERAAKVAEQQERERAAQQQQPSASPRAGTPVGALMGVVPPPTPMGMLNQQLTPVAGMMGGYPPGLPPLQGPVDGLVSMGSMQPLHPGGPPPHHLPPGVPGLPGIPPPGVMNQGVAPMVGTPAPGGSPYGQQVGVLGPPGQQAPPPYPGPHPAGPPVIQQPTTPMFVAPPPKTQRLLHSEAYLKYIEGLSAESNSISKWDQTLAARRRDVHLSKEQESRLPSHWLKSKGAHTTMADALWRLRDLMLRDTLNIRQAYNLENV
GFP-SMARCA2 in U2OS, sequence (P51531 1-1572 isoform P51531-2): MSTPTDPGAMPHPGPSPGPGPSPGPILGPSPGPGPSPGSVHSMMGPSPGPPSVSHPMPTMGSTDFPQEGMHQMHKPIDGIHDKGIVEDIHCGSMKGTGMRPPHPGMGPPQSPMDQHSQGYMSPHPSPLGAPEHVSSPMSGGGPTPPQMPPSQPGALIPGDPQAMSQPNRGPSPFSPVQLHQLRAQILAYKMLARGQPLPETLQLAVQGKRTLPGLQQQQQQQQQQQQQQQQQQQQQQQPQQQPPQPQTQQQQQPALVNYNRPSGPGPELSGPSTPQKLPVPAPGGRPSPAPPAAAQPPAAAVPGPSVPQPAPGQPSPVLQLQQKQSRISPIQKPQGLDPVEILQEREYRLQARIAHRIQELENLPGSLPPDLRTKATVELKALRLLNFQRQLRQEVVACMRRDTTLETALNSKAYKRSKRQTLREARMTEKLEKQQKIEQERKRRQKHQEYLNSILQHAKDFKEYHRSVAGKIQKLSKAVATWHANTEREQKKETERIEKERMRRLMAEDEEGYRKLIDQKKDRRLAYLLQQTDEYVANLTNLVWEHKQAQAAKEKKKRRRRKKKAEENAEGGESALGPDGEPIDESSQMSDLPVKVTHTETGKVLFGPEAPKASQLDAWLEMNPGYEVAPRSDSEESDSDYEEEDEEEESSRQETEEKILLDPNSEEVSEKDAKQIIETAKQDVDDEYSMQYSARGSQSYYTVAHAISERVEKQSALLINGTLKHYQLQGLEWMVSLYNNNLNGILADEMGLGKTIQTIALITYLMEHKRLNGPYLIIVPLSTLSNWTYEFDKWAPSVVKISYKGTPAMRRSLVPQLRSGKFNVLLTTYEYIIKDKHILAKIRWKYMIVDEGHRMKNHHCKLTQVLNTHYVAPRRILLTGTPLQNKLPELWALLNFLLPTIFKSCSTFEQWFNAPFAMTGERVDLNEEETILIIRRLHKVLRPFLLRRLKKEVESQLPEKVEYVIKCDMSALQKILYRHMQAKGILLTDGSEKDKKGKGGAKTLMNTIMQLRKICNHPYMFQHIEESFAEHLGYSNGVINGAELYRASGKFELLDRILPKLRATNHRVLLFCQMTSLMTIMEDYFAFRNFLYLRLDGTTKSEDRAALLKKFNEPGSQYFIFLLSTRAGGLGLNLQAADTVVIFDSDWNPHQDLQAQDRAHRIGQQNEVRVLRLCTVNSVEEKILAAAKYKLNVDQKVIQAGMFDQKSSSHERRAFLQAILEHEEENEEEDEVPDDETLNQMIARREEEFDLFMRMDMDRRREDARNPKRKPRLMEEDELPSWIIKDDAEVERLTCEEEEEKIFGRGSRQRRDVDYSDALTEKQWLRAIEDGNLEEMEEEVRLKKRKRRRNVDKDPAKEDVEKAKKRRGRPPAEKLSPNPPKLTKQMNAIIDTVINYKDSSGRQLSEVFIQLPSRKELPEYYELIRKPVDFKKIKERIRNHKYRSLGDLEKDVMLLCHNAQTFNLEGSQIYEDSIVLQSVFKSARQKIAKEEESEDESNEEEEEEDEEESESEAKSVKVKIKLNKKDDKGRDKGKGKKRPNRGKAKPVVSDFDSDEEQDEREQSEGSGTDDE
PB1(5) bromodomain, sequence (Q86U86 653-763 limits assumed): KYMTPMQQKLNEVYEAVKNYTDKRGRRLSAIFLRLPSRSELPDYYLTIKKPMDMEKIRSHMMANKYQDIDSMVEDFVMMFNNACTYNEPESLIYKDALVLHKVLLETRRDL

Take `O=C(O)c1ccccc1O` [Compound 1, salicylic acid]: the “fragment screen hit quality (DSF)” value on PB1(5) bromodomain was “weak, but highly ligand efficient hit”.
As for `O=C(/C=C/N1C[C@H]2C[C@@H]1CN2c1ccccn1)c1ccccc1O` [Compound 16, (E)-1-(2-hydroxyphenyl)-3-((1R,4R)-5-(pyridin-2-yl)-2,5-diazabicyclo[2.2.1]heptan-2-yl)prop-2-en-1-one], in [1], the “cytotoxic effect (MTT cell viability)” value was “did not have significant cytotoxic effect”. Besides, in [2], the compound recovered entry was “Greater than 90%”. Moreover, the “effect on cell line proliferation” value in series [3] is recorded as “did not show any effect”. Moreover, on SMARCA4, the “SMARCA4 in cell target engagement (FRAP)” value is “confirmed”. Further, the inhibition of adipogenesis entry in series [4] is “Near complete inhibition”.
Regarding `O=C(/C=C/N1[C@H]2CC[C@@H]1c1ncnc(NC3CC3)c1C2)c1ccccc1O` [Compound 17], the “binding to Family VIII bromodomains by ITC” value with Family VIII bromodomains is recorded as “potent binder to most of the Family VIII bromodomains”. Moreover, the “FRAP half-recovery time (t1/2) of GFP-SMARCA2” value at GFP-SMARCA2 in U2OS is “accelerated FRAP half-recovery time (t1/2) significantly in a dose dependent manner”. The “displacement of GFP-PB1 from chromatin (FRAP)” value at GFP-PB1 (1 μM) is “able to displace PB1 from chromatin”. Besides, in [3], the “effect on cell line proliferation” value is reported as “did not show any effect”. Besides, the “SMARCA4 in cell target engagement (FRAP)” value at SMARCA4 is reported as “confirmed”. Also, the “selectivity over non-family VIII bromodomains, Tm shift panel” value in series [5] is on record as “not active”. For the same molecule, the “selectivity over non-family VIII bromodomains, BROMOscan” value in series [6] is listed as “not active”.
Regarding `C#CCNc1ccnc(N2C[C@H]3C[C@@H]2CN3/C=C/C(=O)c2cccc(OC)c2O)n1` [Compound 18], the “half-recovery time of GFP-PB1 (FRAP)” value on GFP-PB1 was “no effect”.
